Sampled rows, rich in hits. Any-hit rate of the full collection: about 1%.
PvdQ inh: blocks Pseudomonas aeruginosa PvdQ acylase activity; purified PvdQ acylase, fluorescence plate reader; inhibition, % at 10 µM; 340,000 compounds, 0.063% hits; AID 488965; in the data active = inhibition above about 30%, passing the limit was not always enough;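 note: 0% = vehicle neutral wells and 100% = reference inhibitor wells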
PglD inh: blocks C. jejuni PglD acetyltransferase activity; purified PglD enzyme, DTNB colorimetric CoA detection; inhibition, % at 12.5 µM; 360,000 compounds, 0.098% hits; AID 602405; in the data active = inhibition above about 16%, passing the limit was not always enough
PDI inh: blocks human protein disulfide isomerase activity; PDI insulin aggregation turbidity, A650, 90 min; 350,000 compounds, 0.052% hits; inhibition, % at 10 µM; AID 588391; P07237;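 active = mean inhibition across replicates of 30% or more, whatever share of single replicates reach that level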
Target sequence (P07237 whole entry, looked up): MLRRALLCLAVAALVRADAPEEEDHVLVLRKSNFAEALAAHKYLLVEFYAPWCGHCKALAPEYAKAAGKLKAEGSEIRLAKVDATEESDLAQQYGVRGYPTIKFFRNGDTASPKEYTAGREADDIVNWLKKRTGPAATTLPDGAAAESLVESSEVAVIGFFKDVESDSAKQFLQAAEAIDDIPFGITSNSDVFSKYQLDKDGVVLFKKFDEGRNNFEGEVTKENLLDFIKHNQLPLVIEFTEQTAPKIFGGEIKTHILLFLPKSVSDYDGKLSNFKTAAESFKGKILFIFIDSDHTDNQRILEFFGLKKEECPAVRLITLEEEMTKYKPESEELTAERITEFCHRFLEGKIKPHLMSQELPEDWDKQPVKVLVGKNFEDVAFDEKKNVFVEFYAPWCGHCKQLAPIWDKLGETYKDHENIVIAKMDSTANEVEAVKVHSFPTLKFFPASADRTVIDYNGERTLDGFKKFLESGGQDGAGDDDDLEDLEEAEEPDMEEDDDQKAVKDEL
IMP-1 inh: blocks Pseudomonas aeruginosa IMP-1 metallo-beta-lactamase; 290,000 compounds, 0.45% hits; inhibition, % at 5.6 µM; AID 1556; purified IMP-1, nitrocefin hydrolysis, epi-absorbance fluorescence;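 active = inhibition above the mean plus 3 SD of all compounds in the same screening run, cut at about 4.5% in these data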;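 note: 0% = IMP-1 with DMSO and 100% = DMSO wells lacking enzyme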
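System: Purified recombinant IMP-1 metallo-beta-lactamase enzyme | Measured by: Fluorescence quenching readout, ex 480/em 530 nm | Replication: Singlicate | Incubation: 15 min preincubation plus 25 min reaction at 25 °C | Evaluation: Percent inhibition from optical density relative to buffer-blank wells | Benchmarks: DMSO with and without IMP-1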
VIM-2 inh: inhibitors of Pseudomonas aeruginosa VIM-2 metallo-beta-lactamase. purified VIM-2, nitrocefin hydrolysis, epi-absorbance fluorescence. inhibition, % at 5.6 µM. 290,000 compounds, 0.89% hits;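 active = inhibition above the mean of all tested compounds plus 3 SD, cutoff set per screening run, cut at about 7.5% in these data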;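 note: red hydrolysis product quenches plate fluorescence so inhibitors raise well fluorescence; 0% = enzyme with DMSO and 100% = DMSO without enzyme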
ERp5 inh: ERp5 (human) disulfide isomerase inhibition; Q15084; ERp5 insulin aggregation, absorbance 650 nm, 90 min; inhibition, % at 9.99 µM; 350,000 compounds, 0.05% hits;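 active = mean replicate inhibition above about 25%, with every replicate also reaching it, limit read from the data, passing the limit was not always enough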
An asterisk follows results filed as active; · = not tested or not shown.

SMILES | PvdQ inh | PglD inh | PDI inh | IMP-1 inh | VIM-2 inh | ERp5 inh
CCCc1nnc(N2C(=O)c3cccc4cccc(c34)C2=O)s1 | 6 | 3 | -5 | 2 | 8.7* | ·
CCOC(CNC(=O)c1cccn2c(=O)c3cc(Cl)ccc3nc12)OCC | -5 | 1 | -1 | -2 | -3 | ·
CO[C@@H]1CN(C)C(=O)c2cc(NC(C)=O)ccc2OC[C@H](C)N(Cc2cc(F)ccc2F)C[C@@H]1C | · | 0 | · | · | · | 4
Cc1ccc(Nc2nc(N)nc(CSc3nc(C)cc(C)n3)n2)cc1 | -13 | -5 | 0 | 4.9* | 1 | ·
O=C(O)c1ccccc1C(=O)N1CCc2c([nH]c3ccccc23)C1C(F)(F)F (stereo unspecified) | · | 7 | 2 | -2 | 11* | 1
Cc1c(OC(C)C(=O)NCCN2CCOCC2)ccc2c3c(c(=O)oc12)CCCC3 (stereo unspecified) | -14 | 0 | 0 | -1 | 9.6* | 8
CCn1cc(S(=O)(=O)c2ccc(C)cc2)c(=O)c2cc(F)c(N3CCN(C)CC3)cc21 | -7 | -2 | -4 | 0 | 7.9* | -6
CCCCN(C)CCNC(=O)c1cc2c(-c3ccccc3F)nn(C)c2s1 | -7 | 4 | 3 | -2 | 11* | 6
COc1ccc(S(=O)(=O)NCC2CCCO2)c(Cl)c1Cl (stereo unspecified) | 6 | -6 | -2 | 9.2* | -1 | 1
CC(C)c1nc2sc3c(=S)nc[nH]c3c2c2c1CCC2 | 8 | · | -2 | 4.5* | -5 | -1
C[C@@H]1CN([C@@H](C)CO)C(=O)Cc2cc(NC(=O)Cc3ccccc3)ccc2O[C@H]1CN(C)S(=O)(=O)c1ccc(Cl)cc1 | · | 3 | · | · | · | 2
CCOC(=O)c1cnc(-c2ccccc2)nc1N | 77* | -8 | 0 | -2 | 1 | 2
COc1ccc(NC(=O)CN(C)C(=O)Cc2ccc(-c3ccccc3)cc2)cc1 | -1 | · | -4 | · | · | -1
CCCOC(=O)c1cc(=O)[nH]c2ccccc12 | -16 | 7 | -1 | 4.5* | 0 | ·
CCN(CC)C(=O)c1oc2ccc(S(=O)(=O)N3CCCCCC3)cc2c1C | -8 | 4 | -3 | -4 | -2 | 2
COc1ccc(OC)c(/C=C2\N=C(c3ccccc3)OC2=O)c1 | 1 | -7 | 0 | 0 | 10* | -2
O=C(Nc1ncc2c(n1)-c1ccccc1CC2)c1ccc(Cl)cc1 | -10 | -2 | -4 | 24* | -6 | ·
O=C(Cc1ccccc1)N1CC2(C1)[C@H](c1ccccc1)[C@H](CO)N2S(=O)(=O)Cc1ccccc1 | · | · | · | · | · | -1
CCOC(=O)N1CCN(C(=S)NC(=O)c2cncc(Br)c2)CC1 | 2 | · | -5 | 5.4* | -6 | ·
Cc1c(O)ccc2c3c(c(=O)oc12)CCCC3 | -3 | -2 | -8 | -5 | 10* | ·
C[C@H]1CN([C@@H](C)CO)C(=O)c2cc(C#Cc3ccccc3F)cnc2O[C@@H]1CN(C)C(=O)C1CCCCC1 | · | -2 | · | · | · | 0
Cc1cc(=O)oc2cc(OCC(O)Cn3ccnc3)ccc12 (stereo unspecified) | -8 | 3 | -10 | -2 | 10* | 2
COc1ccc2c(/C=C/c3cc[n+](C)cc3)c[nH]c2c1 | -9 | -3 | 17 | -3 | 1 | 3
COc1ccc(NC(=O)Nc2ccc3c(c2)CC(=O)N([C@H](C)CO)C[C@@H](C)[C@H](CN(C)CC2CCCCC2)O3)cc1 | · | 2 | · | · | · | 5
COc1cc(C(=O)NCc2ccco2)cc(OC)c1OC | -11 | · | 0 | -1 | -4 | ·
SMILES | PvdQ inh | PglD inh | PDI inh | IMP-1 inh | VIM-2 inh | ERp5 inh
OC1(c2cccs2)CN(c2ccc(Br)cc2)C2=[N+]1CCCS2 (stereo unspecified) | -9 | -4 | -1 | -2 | -1 | -7
Cc1cc(C)c2c(CN3CCCC3)cc(=O)oc2c1 | · | -3 | · | · | · | 23
C[C@@H]1CN([C@H](C)CO)C(=O)c2ccccc2-c2ccccc2CO[C@H]1CN(C)S(=O)(=O)c1ccc(C#N)cc1 | · | -3 | · | · | · | -2
N#C/C(=C/c1ccco1)c1nc2ccccc2s1 | 41* | -2 | -8 | 1 | 2 | ·
Fc1ccc(-c2ccc(CNCc3ccccn3)o2)cc1 | -5 | 3 | -32 | -3 | 11* | -7
COc1ccc(C(C[N+](=O)[O-])c2c(C)[nH]c3ccccc23)cc1OC (stereo unspecified) | 0 | · | -3 | 13* | 0 | ·
Cc1ccc(N2C(=O)c3cccc4c(N)ccc(c34)C2=O)c2cccnc12 | -3 | 4 | 1 | 5.7* | 5 | 2
COc1cccc(-c2ccc([C@H]3[C@@H](CO)N4C(=O)CN(C(=O)NC(C)C)C[C@@H]34)cc2)c1 | · | · | · | · | · | 3
S=c1[nH]nc(-c2ccc(Cl)cc2)n1CCCN1CCOCC1 | -13 | · | 15 | -3 | 8.4* | 8
N#CC1=C(S)N(c2ccccc2)C(c2ccc(-c3cccc(Cl)c3)o2)NC1=O (stereo unspecified) | -10 | 3 | 9 | 7.5* | -4 | 0
CCN(CC)CCCNC(=O)c1cn(CC)c2cc(N3CCN(C(=O)c4ccco4)CC3)c(F)cc2c1=O | -15 | 2 | 6 | -3 | 12* | -4
FCCCOc1ccc(-c2nccc(-c3ccc(F)cc3)n2)cc1 | -15 | 4 | 6 | -2 | -1 | ·
Cc1ccccc1-n1c(SCC(=O)N2CCOCC2)nc(O)c(Cc2ccccc2)c1=O | 8 | -1 | -1 | 5.2* | -1 | -1
COc1ccc(CC(=O)Nc2ccc(C(C)=O)cc2)cc1 | 4 | · | 6 | 8.0* | 2 | -1
C[C@H](CO)N1C[C@H](C)[C@H](CN(C)C(=O)Nc2ccnc(N3CCOCC3)c2)OCc2cn(nn2)CCCC1=O | · | -2 | · | · | · | 6
O=C(NC(=S)Nc1cccc(NC(=O)c2ccccc2)c1)c1cccc([N+](=O)[O-])c1 | -2 | -5 | 32* | -2 | -3 | ·
Cc1cccc(Nc2c3c(nc4ccccc24)CCC3)c1 | 10 | 7 | -6 | -4 | 7 | 2
CO[C@@H]1CN(C)C(=O)c2cc(NS(=O)(=O)c3cccc(F)c3)ccc2OC[C@@H](C)N(Cc2cc(F)ccc2F)C[C@H]1C | · | 3 | · | · | · | 0
CCn1c(SCC(=O)Nc2ccc3c(c2)c2ccccc2n3CC)nnc1-c1ccco1 | -3 | 2 | 56* | 1 | 1 | ·
CSc1nnc2c3cc(F)ccc3n(Cc3ccccc3)c2n1 | -1 | 1 | -2 | · | · | ·
CCCn1c2ccccc2c2cnn(CC(=O)N3CCOCC3)c(=O)c21 | 1 | 1 | -1 | -2 | -1 | 1
CN1CCN(C2=Nc3cc(Cl)ccc3Nc3ccccc32)CC1 | -12 | -2 | 0 | -5 | -3 | 0
O=C1c2ccccc2COc2ccc(O)cc21 | -5 | 2 | 5 | -1 | -3 | ·
Fc1ccc(-c2n[nH]c(=S)n2CC2CCCO2)cc1 (stereo unspecified) | -8 | 0 | -7 | -2 | 7 | ·

High-throughput results from PubChem BioAssay.
